Measurements reported in ChEMBL document CHEMBL1154522, “Aryl sulfamates are broad spectrum inactivators of sulfatases: effects on sulfatases from various sources” (Bioorg Med Chem Lett, 2009).

Experiments:
[1] = Dissociation constant, pKa of the compound; format: physicochemical
[2] = Inhibition of Patella vulgata type 5 recombinant sulfatase expressed in Escherichia coli
Summary of the method: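 Limpet sulfatase at pH 7 with 0–12.5 mM sulfamate; semi-logarithmic plots of residual activity over time, inactivation rates replotted against concentration to give Ki and kinact.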

[3] = Inhibition of Helix pomatia type H1 recombinant sulfatase expressed in Escherichia coli
Summary of the method: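 Snail sulfatase incubated at pH 7 with 0–500 µM 3-nitrophenyl sulfamate; residual activity plotted semi-logarithmically against time, and pseudo-first-order rates replotted against inactivator concentration to fit Ki and kinact (E + I ⇌ E·I → E–P).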

[4] = Chemical decomposition at pH 7 after 15 mins; conditions: buffer
[5] = Inhibition of abalone entrails type 8 recombinant sulfatase expressed in Escherichia coli by slow phase inactivation; design: species or system Haliotis corrugata
[6] = target: Arylsulfatase (Pseudomonas aeruginosa (strain ATCC 15692 / PAO1 / 1C / PRS 101 / LMG12228), UniProt P51691); assay: Inhibition of Pseudomonas aeruginosa recombinant arylsulfatase A expressed in Escherichia coli
Sequence of Arylsulfatase (P51691 whole entry): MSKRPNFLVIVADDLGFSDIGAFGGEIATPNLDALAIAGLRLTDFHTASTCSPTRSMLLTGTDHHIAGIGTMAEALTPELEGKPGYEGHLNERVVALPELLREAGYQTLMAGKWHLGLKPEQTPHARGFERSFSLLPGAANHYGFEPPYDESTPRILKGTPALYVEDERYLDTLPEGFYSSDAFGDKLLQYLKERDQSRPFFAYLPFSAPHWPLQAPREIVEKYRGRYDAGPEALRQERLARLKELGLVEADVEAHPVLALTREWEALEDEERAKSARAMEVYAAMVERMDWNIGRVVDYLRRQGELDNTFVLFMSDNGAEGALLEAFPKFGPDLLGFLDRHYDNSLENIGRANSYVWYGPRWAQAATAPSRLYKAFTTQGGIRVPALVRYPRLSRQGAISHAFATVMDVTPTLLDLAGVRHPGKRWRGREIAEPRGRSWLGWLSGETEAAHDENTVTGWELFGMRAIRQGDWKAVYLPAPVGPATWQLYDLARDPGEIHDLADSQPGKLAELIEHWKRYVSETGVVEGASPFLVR

[7] = Inhibition of abalone entrails type 8 recombinant sulfatase expressed in Escherichia coli by fast phase inactivation; design: species or system Haliotis corrugata

pKa [1]	decomposed at 0.25 h [4] [%]	Ki [6] [nM]	SMILES	Ki [2] [µM]	Ki [3] [µM]	Ki [5] [mM]	Ki [7] [mM]
7.14	–	–	O=[N+]([O-])c1ccc(OS(=O)(=O)O)cc1	–	–	–	–
–	4.2	130	NS(=O)(=O)Oc1cccc([N+](=O)[O-])c1	980	35	5	1.6
